# Measured values reported in ChEMBL document CHEMBL1154569, “Scalarane and homoscalarane compounds from the nudibranchs Glossodoris sedna and Glossodoris dalli: chemical and biological properties” (J Nat Prod, 2000).
# The source made the active and inactive calls. No cut-off for these calls is given here.
# Key:
# [1] = Inhibition of cytosolic PLA2
# Outline: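 Measured in RBL-2H3 cells stimulated with ionomycin.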
# Gambusia affinis = experiment: Ichthyotoxicity against Gambusia affinis at 0.1 ppm
SMILES,Activity [1],Activity (Gambusia affinis),IC50 [1] [µM]
CC(=O)OC[C@]12CCCC(C)(C)[C@@H]1CC[C@]1(C)[C@@H]2C[C@@H](O)[C@]2(C)[C@@H]3C(=CC[C@@H]12)[C@H](C)O[C@H]3O,inactive,inactive,
CC(=O)O[C@H]1C[C@@H]2[C@@]3(C)CCCC(C)(C)[C@@H]3CC[C@@]2(C)[C@@H]2CC=C(C=O)[C@H](C=O)[C@@]12C [SCALARADIAL],,Active,0.6
C[C@@H]1O[C@@H](O)[C@H]2C1=CC[C@H]1[C@]3(C)CC[C@H]4C(C)(C)CCC[C@]4(C)[C@H]3C[C@@H](O)[C@]21C,inactive,inactive,
CC(=O)O[C@H]1C[C@@H]2[C@@]3(C)CCCC(C)(C)[C@@H]3CC[C@@]2(C)[C@@H]2CC=C3CO[C@@H](O)[C@@H]3[C@@]12C,inactive,inactive,
CC(=O)OC[C@]12CCCC(C)(C)[C@@H]1CC[C@]1(C)[C@@H]2C[C@@H](O)[C@]2(C)[C@@H](C=O)C(C(C)=O)=CC[C@@H]12,,,18
CC(=O)O[C@@H]1C[C@@H]2[C@@]3(C)CCCC(C)(C)[C@@H]3CC[C@@]2(C)[C@@H]2CC=C3CO[C@@H](O)[C@@H]3[C@@]12C,inactive,inactive,
